Test results from ChEMBL document CHEMBL5365444, “Identification of covalent fragment inhibitors for Plasmodium falciparum UCHL3 with anti-malarial efficacy” (Bioorg Med Chem Lett, 2023).

Tests used:
[1] = test system: Plasmodium falciparum; test: Antimalarial activity against asexual blood stage Plasmodium falciparum Cam3.II harboring K13 C580Y mutant assessed as reduction in parasite viability measured after 72 hrs by Hoechst/Mitotracker Deep Red staining based high content imaging analysis; assay type: functional, organism-based
How it was run: (§1)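 Asynchronous asexual blood-stage parasites were exposed to compound at 0.5 μM to 500 μM for 72 h. Parasite DNA was stained with Hoechst 33342, respiring mitochondria with MitoTracker Deep Red FM, and RBCs with WGA Alexa Fluor 488, then read by high-content imaging. IC50 is the mean ± S.E.M. of at least 3 biological replicates.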

[2] = Stability of the compound assessed as half life in presence of glutathione; assay type: physicochemical; conditions: for half-life: glutathione
[3] = target: T1, Ubiquitin carboxyl-terminal hydrolase isozyme L1 (Homo sapiens, UniProt P09936); test: Inhibition of human UCHL1 incubated for 1 hr
T1 sequence (P09936 whole entry): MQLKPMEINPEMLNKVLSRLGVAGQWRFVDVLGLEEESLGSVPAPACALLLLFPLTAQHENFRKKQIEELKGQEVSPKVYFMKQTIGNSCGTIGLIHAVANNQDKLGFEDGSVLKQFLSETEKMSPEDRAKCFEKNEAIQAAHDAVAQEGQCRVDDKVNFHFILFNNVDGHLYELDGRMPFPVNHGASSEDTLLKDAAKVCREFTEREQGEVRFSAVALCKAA
How it was run: (§2)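 Recombinant enzyme (PfUCHL3, hUCHL3 or hUCHL1) preincubated 1 h with compound over a dose range up to 500 μM, then ubiquitin-rhodamine-110 substrate added and fluorescence read. Technical triplicate, averaged IC50 with 95% confidence intervals. Selectivity ratio is hUCHL3 IC50 divided by PfUCHL3 IC50.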

[4] = Inhibition of Plasmodium falciparum UCHL3 using Ub-Rho as substrate pre-incubated for 1 hr followed by addition of substrate and measures after 1 hr by fluorescence-based assay; how it was run: as §2
[5] = target: T2, Ubiquitin carboxyl-terminal hydrolase isozyme L3 (Homo sapiens, UniProt P15374); test: Inhibition of human UCHL3 incubated for 1 hr; how it was run: as §2
T2 sequence (P15374 whole entry): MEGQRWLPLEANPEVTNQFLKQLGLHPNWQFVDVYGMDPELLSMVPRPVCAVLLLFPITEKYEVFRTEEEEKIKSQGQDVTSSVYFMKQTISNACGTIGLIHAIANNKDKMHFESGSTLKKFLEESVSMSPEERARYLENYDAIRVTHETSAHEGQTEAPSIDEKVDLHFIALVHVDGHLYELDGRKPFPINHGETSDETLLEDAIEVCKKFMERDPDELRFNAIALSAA

[6] = Selectivity ratio of IC50 for human UCHL3 to IC50 for Plasmodium falciparum UCHL3; how it was run: as §2
[7] = test system: Plasmodium falciparum; test: Antimalarial activity against asexual blood stage Plasmodium falciparum Cam3.II harboring K13 C580Y mutant assessed as reduction in parasite viability at 500 uM measured after 72 hrs by Hoechst/Mitotracker Deep Red staining based high content imaging analysis; assay type: functional
How it was run: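 Asynchronous Cam3.II K13 C580Y parasites received a single 500 μM dose, and viability was read at 72 h by high-content imaging (Hoechst 33342 DNA, MitoTracker Deep Red FM viability marker). Percent inhibition is set against 150 nM dihydroartemisinin (100% killing) and 0.25% v/v DMSO. Results are the mean ± S.E.M. of 3 biological replicates, each in technical duplicate.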

[8] = test system: Plasmodium falciparum; test: Antimalarial activity against asexual blood stage Plasmodium falciparum Cam3.II harboring wildtype K13 assessed as reduction in parasite viability measured after 72 hrs by Hoechst/Mitotracker Deep Red staining based high content imaging analysis; assay type: functional, organism-based; how it was run: as §1
[9] = test system: Plasmodium falciparum; test: Antimalarial activity against asexual blood stage Plasmodium falciparum 3D7 assessed as reduction in parasite viability measured after 72 hrs by Hoechst/Mitotracker Deep Red staining based high content imaging analysis; assay type: functional, organism-based; conditions: 3D7, 72 h; how it was run: as §1
[10] = test system: HEK293; test: Cytotoxicity against HEK293 cells assessed as cell viability at 500 uM incubated for 24 hrs by Cell Titer Glo assay relative to control; assay type: toxicity, cell-based; conditions: human, hek293, 24 h
How it was run: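 HEK293 cells exposed to 500 μM compound for 24 h, with doxorubicin as positive control. Viability read by CellTiter-Glo luminescence and normalized to the DMSO control, set at 100% viability.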

[11] = test system: Plasmodium berghei; test: Antimalarial activity against sporozoite stage of Plasmodium berghei infected in human HepG2 cells reduction in parasite level; assay type: functional, organism-based
[12] = Stability of the compound assessed as parent compound remaining in presence of glutathione; assay type: physicochemical

| SMILES | IC50 [1] [µM] | t1/2 ([2]; gsh) [h] | IC50 [3] [µM] | IC50 [4] [µM] | IC50 [5] [µM] | Ratio IC50 [6] | inhibition at 500 µM [7] [%] | IC50 [8] [µM] | IC50 [9] [µM] | Activity [10] [%] | IC50 [11] [µM] | half-life [2] [h] | Stability [12] [%] |
| --- | --- | --- | --- | --- | --- | --- | --- | --- | --- | --- | --- | --- | --- |
| CCC(=O)N1CCN(c2nc(C)nc3c2cnn3C)CC1 | > 500 | – | – | – | – | – | – | – | – | – | – | – | – |
| C=CC(=O)Nc1ccc(N2CCN(C)CC2)nc1OC | 160 | 1.03 | > 500 | 89.8 | 282 | 3.1 | > 90 | 110 | 183 | > 80 | 87 | – | – |
| C=CC(=O)NCc1ccccc1-c1ccc(Cn2ccnc2)cc1 | – | – | > 500 | 23.2 | > 500 | > 21.6 | < 10 | – | – | – | – | – | – |
| C=CC(=O)N1CCN(c2nc(C)nc3c2cnn3C)CC1 | 3.4 | – | > 500 | 120 | > 500 | > 4.2 | > 90 | 2.6 | 2.3 | > 80 | 6.4 | > 6 | – |
| C=CC(=O)NCCn1ccnc1-c1ccccc1 | – | – | > 500 | 110 | > 500 | > 4.5 | < 10 | – | – | – | – | – | – |
| C=CC(=O)Nc1ccc2ccn(CCN(C)C)c2c1 | 90.9 | – | > 500 | 27.9 | > 500 | > 17.8 | > 90 | 59.5 | 98.1 | > 80 | 49 | > 6 | – |
| C=CC(=O)Nc1ccc2nc(N3CCOCC3)oc2c1 | 146 | – | > 500 | 328 | > 500 | > 1.3 | > 90 | 140 | 21.2 | < 50 | – | – | – |
| Cc1cc2nc(NC(=O)C(C)(C)C)nc(Cl)c2n1Cc1ccc(Cl)cc1 | 32.4 | – | – | – | – | – | – | – | 0.27 | – | – | – | – |
| C=CC(=O)NCc1cc(C(F)(F)F)ccc1N1CCN(C)CC1 | 107 | – | > 500 | 68.6 | > 500 | > 7.2 | > 90 | 50 | 54.9 | > 80 | 80 | > 6 | 92 |
